Results published in PMC11522000 (Nature Microbiology, 2024).

Legend:
Cytotoxicity assay = assay type: cell-based, human; details: human, HepG2 cells (ATCC CRL-10741), HepG2 CC50, 96 h
[1] = In vivo pharmacokinetic analysis; parameters: species or system mouse
Summary of the method: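 Animals were male C57BL/6 mice (8–10 weeks), Wistar rats (8–10 weeks) and beagle dogs (12–14 weeks). Each received oral and i.v. doses, with plasma sampling for PK parameters.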

[2] = 2 weeks GLP rat toxicology study with toxicokinetics; assay type: in vivo; details: both, Wistar; for AUC(0-t): AUC0-8, rat
Summary of the method: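 Male and female Wistar rats were about 7–8 weeks old at receipt and 9–10 weeks old at the start of dosing. They were dosed for 2 weeks at 50, 250 and 1000 mg/kg/day, with toxicokinetic plasma sampling.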

[3] = 2 weeks GLP dog toxicology study with toxicokinetics; assay type: in vivo; details: for AUC(0-t): AUC0-8, dog
C. parvum [4] = test: Live imaging of C. parvum in HCT-8 cells; assay type: cell-based, Cryptosporidium parvum; details: compound at 3 h post infection
C. parvum [5] = test: Time-kill assay, nanoluciferase-expressing C. parvum; assay type: cell-based, Cryptosporidium parvum
[6] = male, C57BL/6, mouse, plasma, iv, 1 mg/kg
[7] = male, C57BL/6, mouse, plasma, po, 10 mg/kg
[8] = plasma, po, 1000 mg/kg/day, EDI048 1000 mg/kg/day, day 1
[9] = plasma, po, 1000 mg/kg/day, EDI048 1000 mg/kg/day, day 14

CNC(=O)c1ccc(-c2cnn3ccc(C(=O)N(C)c4ccc(Cl)c(C(=O)OC)c4)cc23)cc1 [EDI048, methyl 2-chloro-5-(N-methyl-3-(4-(methylcarbamoyl)phenyl)pyrazolo[1,5-a]pyridine-5-carboxamido)benzoate]
CC50 at 96 h (Cytotoxicity assay): 28.1 µM | AUC [1, 6]: 0.668 µM·h | Vd [1, 6]: 1.05 L/kg | clearance [1, 6]: 66.7 mL/min/kg | half-life [1, 6]: 25.8 min | AUC [1, 7]: 0.0204 µM·h | Cmax [1, 7]: 8.4 nM | Tmax [1, 7]: 60 min | bioavailability [1, 7]: 0.4% | Cmax ([1]; mouse, oral 1 mg/kg): <LLOQ | Cmax ([1]; mouse, oral 3 mg/kg): <LLOQ | NOAEL at 14 days ([2]; in vivo, po): 1000 mg/kg/day | Tmax ([2]; plasma, oral, rat toxicity study): 30 min | AUC(0-t) [2, 8]: 11.1 ng·h/mL | AUC(0-t) [2, 9]: 18.6 ng·h/mL | Cmax ([2]; plasma, po, 1000 mg/kg/day, Cmax, EDI048 1000 mg/kg/day, day 14): 4.13 ng/mL | Tmax [2, 8]: 30 min | Tmax [2, 9]: 30 min | NOAEL at 14 days ([3]; both, beagle, dog, in vivo, po): 1000 mg/kg/day | Tmax ([3]; both, beagle, dog, plasma, oral, dog toxicity study): ≤ 75 min | AUC(0-t) ([3]; both, beagle, dog, plasma, po, 1000 mg/kg/day, EDI048 1000 mg/kg/day, day 1): 459 ng·h/mL | AUC(0-t) ([3]; both, beagle, dog, plasma, po, 1000 mg/kg/day, EDI048 1000 mg/kg/day, day 14): 634 ng·h/mL | Cmax ([3]; both, beagle, dog, plasma, po, 1000 mg/kg/day, Cmax, dog, EDI048 1000 mg/kg/day, day 14): 169 ng/mL | Tmax ([3]; both, beagle, dog, plasma, po, 1000 mg/kg/day, dog, EDI048 1000 mg/kg/day, day 1): 57 min | Tmax ([3]; both, beagle, dog, plasma, po, 1000 mg/kg/day, dog, EDI048 1000 mg/kg/day, day 14): 45 min | cardiovascular findings in dogs ([3]; up to 1000 mg/kg/day): no EDI048-related cardiovascular findings | live imaging of infected HCT-8 cells (C. parvum [4]): parasites were arrested at the meront stage, preventing egress | concentration achieving maximum rate of parasite elimination (C. parvum [5]): ≥ 27 nM
